PubChem BioAssay
Activity calls are given as the source filed them.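 The calls were made as follows, unless noted: active = inhibition above 20% together with a positive visual image hit; inconclusive = visual image hit but inhibition not above 20%; inactive = no visual image hit.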

Assays:
[1] = inhibitors of TNFa-induced NFkB p65 translocation, primary screen, imaging, HUVEC, MLSMR starter and 10KST1 sets (AID 438); conditions: HUVEC TNFa-induced p65 nuclear translocation; cell count: measured here: nuclei count (cytotoxicity indicator), at 2.08 µM; inhibition: at 2 µM, stronger effect = higher value, 0% TNFa-plus-vehicle, 100% no-TNFa wells;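 also: compound added about 3h40 before a 20 min TNFalpha stimulation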;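 as to inhibition: signal is the nuclear over cytoplasmic p65 intensity ratio per well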
[2] = inhibitors of mutant huntingtin aggregation, primary screen, imaging, exon1htt(103Q)mCFP cells, high-content imaging (AID 483;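 active = visual image review flags a hit and inhibition of aggregation exceeds 20%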;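 also: compound exposure lasted 3 days before fixation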;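 as to nuclei count: percent of the per-plate median nuclei count of sample wells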); conditions: exon1htt(103Q)mCFP cell line, aggregate imaging, at 2 µM; inhibition of aggregation: stronger effect = higher value; nuclei count: measured here: cell count, toxicity
[3] = inhibitors of E-selectin induction by TNFa, primary screen, imaging, HUVEC, immunofluorescence, MLSMR starter and 10KST1 sets (AID 487;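 active = visually confirmed hit in the image check and inhibition above 20%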;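 as to inhibition: signal is fraction of cell area covered by stained E-selectin grains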;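 as to nuclei count: 100% = median nuclei count of all wells on the same plate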); conditions: HUVEC TNFalpha-induced E-selectin immunofluorescence imaging, at 2 µM; inhibition: stronger effect = higher value; nuclei count: measured here: cell number, toxicity
[4] = target: Voltage-gated potassium channel subunit beta-2 (Rattus norvegicus) (UniProt P62483); test: KvBeta enzyme negative modulators, primary screen, biochemical, NADPH fluorescence (AID 622;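 active = fluorescence slope higher than the sample average by over 3 SD, cut at about -0.22 in these data, passing the limit was not always enough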;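 also: slope of raw intensity against log time taken from 70 to 1610 s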); conditions: recombinant KvBeta, 4-cyanobenzaldehyde reduction, at 10 µM, stronger effect = higher value
Chain of Voltage-gated potassium channel subunit beta-2 (Rattus norvegicus) (P62483 whole entry, looked up): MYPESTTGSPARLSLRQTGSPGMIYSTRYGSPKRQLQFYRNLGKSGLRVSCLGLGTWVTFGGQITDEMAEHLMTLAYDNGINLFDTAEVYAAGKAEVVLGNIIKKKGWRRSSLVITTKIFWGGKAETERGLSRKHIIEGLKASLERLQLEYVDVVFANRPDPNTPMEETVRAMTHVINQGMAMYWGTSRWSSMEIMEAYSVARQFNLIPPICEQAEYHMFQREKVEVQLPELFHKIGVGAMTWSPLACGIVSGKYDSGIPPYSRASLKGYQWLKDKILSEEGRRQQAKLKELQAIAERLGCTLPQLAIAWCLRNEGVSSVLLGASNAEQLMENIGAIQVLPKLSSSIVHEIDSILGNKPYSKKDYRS

[5] = target: Voltage-gated potassium channel subunit beta-2 (Rattus norvegicus) (UniProt P62483); test: KvBeta positive modulators, primary screen, biochemical, NADPH fluorescence (AID 623;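 active = NADPH fluorescence slope more negative than the mean of all samples by about 3 SD, 99.7% confidence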;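 also: fluorescence intensity change per second fitted from 20 to 320 s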); conditions: Recombinant KvBeta, NADPH fluorescence decrease slope, 10 min; at 10 µM; stronger effect = lower value
[6] = target: Muscarinic acetylcholine receptor M4 (Homo sapiens) (UniProt P08173); test: compounds altering M4/GIRK thallium flux, either direction, primary screen, M4 allosteric agonist project, cell-based, HEK293 M4/GIRK, BTC-AM (AID 625;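 active = fluorescence slope after compound addition differing from the mean of all tested samples at 99.7% confidence, mostly higher but some lower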;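 also: thallium influx through GIRK channels coupled to M4 in HEK293 cells with BTC-AM dye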); conditions: at 10 µM, actives lie on both sides
Chain of Muscarinic acetylcholine receptor M4 (Homo sapiens) (P08173 whole entry, looked up): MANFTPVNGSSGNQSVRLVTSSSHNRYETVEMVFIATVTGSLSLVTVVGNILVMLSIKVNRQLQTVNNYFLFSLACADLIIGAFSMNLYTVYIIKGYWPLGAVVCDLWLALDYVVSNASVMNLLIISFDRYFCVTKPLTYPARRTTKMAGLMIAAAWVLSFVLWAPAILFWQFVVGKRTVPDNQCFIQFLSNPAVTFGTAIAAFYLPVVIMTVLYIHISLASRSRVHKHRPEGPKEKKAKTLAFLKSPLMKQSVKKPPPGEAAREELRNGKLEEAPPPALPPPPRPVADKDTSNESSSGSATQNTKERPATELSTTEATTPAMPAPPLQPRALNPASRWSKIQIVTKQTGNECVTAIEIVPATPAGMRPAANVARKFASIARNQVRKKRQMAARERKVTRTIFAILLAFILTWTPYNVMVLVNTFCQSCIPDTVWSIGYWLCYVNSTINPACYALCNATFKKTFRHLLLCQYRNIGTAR
How it was run: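 Material – HEK293 cells with M4 receptor and GIRK channels · Buffer or medium – pH 7.3 thallium assay buffer · Doses – one dose, 10 µM final · Timing – cells overnight at 37 °C, BTC-AM loading 1 h, reads 2 min total · Measured by – kinetic fluorescence with BTC-AM dye · Controls – carbachol and DMSO controls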

[7] = inhibitors of Sendai virus-induced IRF3 signaling, primary screen, TLR/RLR signaling modifier project, cell-based, Sendai virus stimulus, luciferase, 10K MLSCN set (AID 602276;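 active = inhibition at or above 50% at 10 µM; inactive = inhibition below 50%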;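 also: firefly luciferase from ISG56 promoter only with Renilla not read in this screen; 0% = Sendai virus plus DMSO and 100% = medium plus DMSO without virus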); conditions: HEK293 RL24 IRF3 luciferase reporter, at 10 µM, stronger effect = higher value
[8] = inhibitors of poly I:C-induced TLR3 signaling, primary screen, cell-based, poly I:C stimulus, luciferase, 10K MLSCN set (AID 602277;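 active = inhibition of the reporter signal at or above 50%; inactive = inhibition below 50%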); conditions: HEK293-TLR3 RL24 IRF3 luciferase reporter, at 10 µM, stronger effect = higher value

Structure (SMILES) | cell count [1] | inhibition [1] | inhibition of aggregation [2] | nuclei count [2] | inhibition [3] | nuclei count [3] | fluorescence slope [4] | NADPH fluorescence slope [5] | fluorescence slope [6] | inhibition [7] | inhibition [8]
C/C(N)=C(\C#N)C(=O)NCCc1ccccn1 | 326 | -1.7% (inactive) | -11.6% (inactive) | 106% | -26.9% (inactive) | 102% | -0.613 (inactive) | 2e-05 (inactive) | 0.00369 (inactive) | 7.83% (inactive) | 13.8% (inactive)
CCN1CCN(Cc2c(C)[nH]c3ccc(OC)cc3c2=O)CC1 | 405 | 18.7% (inactive) | -19.4% (inactive) | 99.3% | -241% (inactive) | 113% | -0.57 (inactive) | -9e-05 (inactive) | 0.00708 (inactive) | 19.5% (inactive) | 26.6% (inactive)
CC(C)NC(=O)c1ccccc1NC(=O)c1ccccc1N(C)S(C)(=O)=O | 554 | 25% (inactive) | 6.8% (inactive) | 104% | -155% (inactive) | 101% | -0.456 (inactive) | -5.7e-05 (inactive) | 0.00572 (inactive) | 10.6% (inactive) | 13.7% (inactive)
Cc1nc(=S)n(-c2ccccc2)[nH]1 | 638 | -5% (inactive) | 16.1% (inactive) | 113% | -31.2% (inactive) | 120% | -0.538 (inactive) | -1.9e-05 (inactive) | 0.00665 (inactive) | 11.3% (inactive) | 10.6% (inactive)
CCc1nnc(NC(=O)CSc2nc3ccccc3s2)s1 | 604 | 7.1% (inactive) | -5.7% (inactive) | 100% | -44% (inactive) | 112% | -0.472 (inactive) | -5.3e-05 (inactive) | 0.00516 (inactive) | 11.9% (inactive) | 12.6% (inactive)
Cc1nn(-c2ccc(F)cc2)c2sc(C(=O)OCC(=O)N3CCC(C)CC3)cc12 | 359 | -4.2% (inactive) | -8.8% (inactive) | 95.7% | 0.8% (inactive) | 106% | -0.514 (inactive) | -3.9e-05 (inactive) | 0.00495 (inactive) | -2.34% (inactive) | -1.01% (inactive)
CN(CC(O)COCc1cccs1)C1CCCCC1 (stereo not drawn) | 305 | 10.6% (inactive) | 1.5% (inactive) | 95.2% | -5.5% (inactive) | 105% | -0.448 (inactive) | -4.5e-05 (inactive) | 0.00729 (inactive) | 11.7% (inactive) | 17.5% (inactive)
COc1ccc(Cl)cc1NC(=O)c1oc(C)nc1C | 555 | -0.7% (inactive) | -0.3% (inactive) | 97.4% | -1% (inactive) | 108% | -0.35 (inactive) | -4.4e-05 (inactive) | 0.00568 (inactive) | 25.6% (inactive) | 42.6% (inactive)
CCN1CCN(Cc2ccccc2NC(=O)Nc2ccc(C)cc2)CC1 | 258 | -3.1% (inactive) | 21.9% (inactive) | 41.1% | -23.4% (inactive) | 94% | -0.487 (inactive) | -6.3e-07 (inactive) | 0.00496 (inactive) | -27.3% (inactive) | -69.1% (inactive)
COc1ccccc1-c1nc(C(F)(F)F)c(OC)o1 | 469 | -3.3% (inactive) | -0.2% (inactive) | 120% | -126% (inactive) | 215% | -0.423 (inactive) | -9.3e-07 (inactive) | 0.00491 (inactive) | 21.1% (inactive) | 11.8% (inactive)
C#CCN1C(=O)C(O)(CC(=O)c2cccc(OC)c2)c2ccccc21 (stereo not drawn) | 429 | 1.2% (inactive) | -0.5% (inactive) | 96.2% | -130% (inactive) | 163% | -0.337 (inactive) | -6.5e-05 (inactive) | 0.00596 (inactive) | 10.4% (inactive) | 14.1% (inactive)
CN(C(=O)c1ccncc1)C1CC(C)(C)N(O)C(C)(C)C1 | 344 | 2.8% (inactive) | -9.8% (inactive) | 103% | -67.4% (inactive) | 119% | -0.592 (inactive) | -2.2e-05 (inactive) | 0.00587 (inactive) | -0.539% (inactive) | 8.86% (inactive)
O=S(=O)(NCC(O)COCc1ccco1)c1cccs1 (stereo not drawn) | 297 | 8% (inactive) | -14.1% (inactive) | 108% | 1.6% (inactive) | 97.5% | -0.587 (inactive) | -3.7e-05 (inactive) | 0.00581 (inactive) | 2.99% (inactive) | 8.32% (inactive)
Cn1c(=O)[nH]c(=O)c2[nH]c(CN3CCN(C(=O)c4ccco4)CC3)nc21 | 418 | -2.3% (inactive) | -1.2% (inactive) | 124% | -5.3% (inactive) | 131% | -0.54 (inactive) | -1.3e-05 (inactive) | 0.00483 (inactive) | 1.74% (inactive) | 11% (inactive)
COc1ccc(NC(=O)CCNC(=O)Cn2ccc3ccccc3c2=O)c(OC)c1 | 707 | -8.4% (inactive) | 22.3% (inactive) | 101% | -39.3% (inactive) | 115% | -0.331 (inactive) | -5.9e-05 (inactive) | 0.00839 (inactive) | 14.4% (inactive) | 15.6% (inactive)
O=C(CSc1nc2ccc(Cl)cc2[nH]1)NCc1ccco1 | 273 | 17.8% (inactive) | -10.2% (inactive) | 109% | -3.9% (inactive) | 109% | -0.611 (inactive) | 1.5e-05 (inactive) | 0.00642 (inactive) | 17.9% (inactive) | 20.8% (inactive)
Cc1ccccc1CN1CCN(CC(=O)NCc2ccco2)C1=O | 395 | -1.7% (inactive) | -11.1% (inactive) | 97.3% | -7.2% (inactive) | 109% | -0.511 (inactive) | -0.000109 (inactive) | 0.00663 (inactive) | 23.3% (inactive) | 22.7% (inactive)
CCc1ccc2c(CN(CC)Cc3nc4ccccc4c(=O)[nH]3)cc(=O)oc2c1 | 530 | 1.4% (inactive) | 2% (inactive) | 114% | -23.3% (inactive) | 107% | -0.57 (inactive) | 5.5e-06 (inactive) | 0.00486 (inactive) | 17.1% (inactive) | 26.9% (inactive)
O=C(NCCc1ccccc1)C1CCN(S(=O)(=O)N2CCC3(CC2)OCCO3)CC1 | 715 | 0.2% (inactive) | -7.7% (inactive) | 111% | 16.5% (inactive) | 104% | -0.544 (inactive) | -4.5e-05 (inactive) | 0.00522 (inactive) | 21.6% (inactive) | 20.5% (inactive)
O=C(CCCn1c(=S)[nH]c2ccccc2c1=O)N1CCCCC1 | 452 | -6.2% (inactive) | 6.5% (inactive) | 123% | 1.4% (inactive) | 106% | -0.451 (inactive) | 2.5e-05 (inactive) | 0.00588 (inactive) | -0.408% (inactive) | 6.14% (inactive)
CCOC(=O)c1sc2nc(C)cc(C)c2c1N | 443 | 8.7% (inactive) | -13.6% (inactive) | 111% | -26% (inactive) | 127% | -0.105 (inactive) | -1.9e-05 (inactive) | 0.00463 (inactive) | -33.2% (inactive) | -45.5% (inactive)
CCc1cccc2c(=O)c(C(=O)NCCN3CCOCC3)c[nH]c12 | 584 | 8.2% (inactive) | -3.6% (inactive) | 110% | 27.3% (inactive) | 91.2% | -0.558 (inactive) | -5.3e-05 (inactive) | 0.00469 (inactive) | 1.65% (inactive) | 18.5% (inactive)
CCCc1n[nH]c2c1/C(=N/O)CC(c1ccccc1)C2 (stereo not drawn) | 522 | -13.6% (inactive) | 3.1% (inactive) | 93.4% | -7.4% (inactive) | 110% | -0.594 (inactive) | 4.1e-05 (inactive) | 0.0053 (inactive) | 8.69% (inactive) | -7.88% (inactive)
Cc1ccc(O)c(C(=O)c2cc(C#N)c(=O)n(CC3CCCO3)c2)c1 (stereo not drawn) | 449 | -20.3% (inactive) | 33.7% (active) | 70.1% | 82.1% (active) | 53.1% | -0.561 (inactive) | -4.5e-05 (inactive) | 0.00669 (inactive) | 15% (inactive) | 24.8% (inactive)
COC(=O)c1cc(NC(=O)C2COc3ccccc3O2)cc(C(=O)OC)c1 (stereo not drawn) | 462 | 6.8% (inactive) | 16.1% (inactive) | 101% | -15.6% (inactive) | 107% | -0.517 (inactive) | -3e-05 (inactive) | 0.00524 (inactive) | 11.6% (inactive) | -7.02% (inactive)
N#Cc1cn(CC(=O)N2CCCC2)c2ccccc12 | 391 | 3% (inactive) | -10.4% (inactive) | 108% | -18.5% (inactive) | 95.9% | -0.562 (inactive) | -6.6e-05 (inactive) | 0.00355 (inactive) | 17.7% (inactive) | 22.5% (inactive)
CCOc1cc(C2c3c(n[nH]c3C)C(=O)N2c2ccc(Br)cc2)ccc1O (stereo not drawn) | 572 | -2.3% (inactive) | 7.8% (inactive) | 109% | -89.9% (inactive) | 110% | -0.373 (inactive) | -8.6e-06 (inactive) | 0.00604 (inactive) | 30.1% (inactive) | 30% (inactive)
CC1CCN(S(=O)(=O)c2ccc(NC(=O)CSc3nnnn3C)cc2)CC1 | 289 | -5.4% (inactive) | -4.7% (inactive) | 107% | -1.6% (inactive) | 91.8% | -0.411 (inactive) | -3.1e-05 (inactive) | 0.00682 (inactive) | 10.9% (inactive) | 20.7% (inactive)
